Results from ChEMBL document CHEMBL3352487, “Synthesis, antibacterial activity, and biological evaluation of formyl hydroxyamino derivatives as novel potent peptide deformylase inhibitors against drug-resistant bacteria” (Eur J Med Chem, 2014).
In brackets after ≈: the same amount, converted by molar mass.

What was measured:
Assay type in all cases: functional
Escherichia coli [1] = test: Antimicrobial activity against Escherichia coli isolate 2 after 24 hrs by broth microdilution method; conditions: isolate 2, 24 h
Method in brief: (§1)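 Broth microdilution following NCCLS M7-A4; ATCC strains and clinical isolates from a provincial hospital.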

[2] = system: Staphylococcus epidermidis; test: Antimicrobial activity against Staphylococcus epidermidis after 24 hrs by broth microdilution method; method in brief: as §1
Staphylococcus aureus [3] = test: Antimicrobial activity against methicillin-susceptible Staphylococcus aureus after 24 hrs by broth microdilution method; method in brief: as §1
Staphylococcus aureus [4] = test: Antimicrobial activity against methicillin-resistant Staphylococcus aureus after 24 hrs by broth microdilution method
Method in brief: (§2)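 Broth microdilution following NCCLS M7-A4, using ATCC strains and clinical isolates from a provincial hospital.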

Escherichia coli [5] = test: Antimicrobial activity against Escherichia coli isolate 1 after 24 hrs by broth microdilution method; conditions: isolate 1, 24 h; method in brief: as §1
Staphylococcus aureus [6] = test: Antimicrobial activity against Staphylococcus aureus after 24 hrs by broth microdilution method; method in brief: as §1
Enterococcus faecalis = test: Antimicrobial activity against Enterococcus faecalis after 24 hrs by broth microdilution method; method in brief: as §1
Streptococcus pneumoniae = test: Antimicrobial activity against penicillin-resistant Streptococcus pneumoniae after 24 hrs by broth microdilution method; method in brief: as §2
Moraxella catarrhalis = test: Antimicrobial activity against Moraxella catarrhalis after 24 hrs by broth microdilution method; method in brief: as §1
[7] = system: Staphylococcus epidermidis; test: Antimicrobial activity against methicillin-resistant Staphylococcus epidermidis after 24 hrs by broth microdilution method; method in brief: as §2
[8] = system: Staphylococcus epidermidis; test: Antimicrobial activity against methicillin-susceptible Staphylococcus epidermidis after 24 hrs by broth microdilution method; method in brief: as §1

SMILES	MIC (Escherichia coli [1]) [µg/mL]	MIC [2] [µg/mL]	MIC (Staphylococcus aureus [3]) [µg/mL]	MIC (Staphylococcus aureus [4]) [µg/mL]	MIC (Escherichia coli [5]) [µg/mL]	MIC (Staphylococcus aureus [6]) [µg/mL]	MIC (Enterococcus faecalis) [µg/mL]	MIC (Streptococcus pneumoniae) [µg/mL]	MIC (Moraxella catarrhalis) [µg/mL]	MIC [7] [µg/mL]	MIC [8] [µg/mL]
CCCC[C@H](CN(O)C=O)C(=O)N1CC=C[C@H]1C(=O)N1CCOCC1	> 64	> 64	> 64	32 (≈ 90.5 µM)	> 64	> 64					
CCCC[C@H](CN(O)C=O)C(=O)N1CC=C[C@H]1C(=O)N[C@H](C)c1ccccc1	> 64	4 (≈ 10.3 µM)	16 (≈ 41.3 µM)	2 (≈ 5.16 µM)	> 64	4 (≈ 10.3 µM)					
CCCC[C@H](CN(O)C=O)C(=O)N1CC=C[C@H]1C(=O)Nc1ccccc1Br	> 64	8 (≈ 18.3 µM)	4 (≈ 9.13 µM)	1 (≈ 2.28 µM)	> 64	32 (≈ 73 µM)					
C=C1C[C@@H](C(=O)N2CCOCC2)N(C(=O)[C@H](CCCC)CN(O)C=O)C1	> 64	8 (≈ 21.8 µM)	64 (≈ 174 µM)	4 (≈ 10.9 µM)	> 64	4 (≈ 10.9 µM)					
CCCC[C@H](CN(O)C=O)C(=O)N1CC=C[C@H]1C(=O)N[C@@H](C)c1ccccc1	> 64	8 (≈ 20.6 µM)	16 (≈ 41.3 µM)	8 (≈ 20.6 µM)	> 64	4 (≈ 10.3 µM)					
CCCC[C@H](CN(O)C=O)C(=O)N1CC=C[C@H]1C(=O)Nc1ccccc1	64 (≈ 178 µM)	2 (≈ 5.56 µM)	8 (≈ 22.3 µM)	1 (≈ 2.78 µM)	> 64	4 (≈ 11.1 µM)					
CCCC[C@H](CN(O)C=O)C(=O)N1CC=C[C@H]1C(=O)NC1CC1	32 (≈ 99 µM)	4 (≈ 12.4 µM)	32 (≈ 99 µM)	2 (≈ 6.18 µM)	64 (≈ 198 µM)	64 (≈ 198 µM)					
CCCC[C@H](CN(O)C=O)C(=O)N1CC=C[C@H]1C(=O)Nc1ccc(Cl)cc1	> 64	4 (≈ 10.2 µM)	2 (≈ 5.08 µM)	1 (≈ 2.54 µM)	> 64	8 (≈ 20.3 µM)					
CCCC[C@H](CN(O)C=O)C(=O)N1CC=C[C@H]1C(=O)Nc1nnc(C(F)(F)F)s1	> 64	16 (≈ 36.7 µM)	16 (≈ 36.7 µM)	8 (≈ 18.4 µM)	> 64	32 (≈ 73.5 µM)					
CCCC[C@H](CN(O)C=O)C(=O)N1CC=C[C@H]1C(=O)Nc1ccc(Br)cc1	> 64	2 (≈ 4.56 µM)	1 (≈ 2.28 µM)	0.5 (≈ 1.14 µM)	> 64	4 (≈ 9.13 µM)					
CCCC[C@H](CN(O)C=O)C(=O)N1CC=C[C@H]1C(=O)Nc1ccc(OC)cc1	> 64	2 (≈ 5.14 µM)	2 (≈ 5.14 µM)	1 (≈ 2.57 µM)	> 64	0.5 (≈ 1.28 µM)					
CN[C@H](CC(C)C)C(=O)N[C@H]1C(=O)N[C@@H](CC(N)=O)C(=O)N[C@H]2C(=O)N[C@H]3C(=O)N[C@H](C(=O)N[C@H](C(=O)O)c4cc(O)cc(O)c4-c4cc3ccc4O)[C@H](O)c3ccc(c(Cl)c3)Oc3cc2cc(c3O[C@@H]2O[C@H](CO)[C@@H](O)[C@H](O)[C@H]2O[C@H]2C[C@](C)(N)[C@H](O)[C@H](C)O2)Oc2ccc(cc2Cl)[C@H]1O [VANCOMYCIN]	> 64				> 64						
CCCC[C@H](CN(O)C=O)C(=O)N1CC=C[C@H]1C(=O)Nc1ccc([N+](=O)[O-])cc1	32 (≈ 79.1 µM)	0.5 (≈ 1.24 µM)	2 (≈ 4.95 µM)	0.5 (≈ 1.24 µM)	> 64	0.5 (≈ 1.24 µM)					
CCCC[C@H](CN(O)C=O)C(=O)N1CC=C[C@H]1C(=O)Nc1ccc(F)cc1	64 (≈ 170 µM)	4 (≈ 10.6 µM)	2 (≈ 5.3 µM)	1 (≈ 2.65 µM)	> 64	2 (≈ 5.3 µM)					
Cc1cnc(NC(=O)[C@@H]2C[C@H](C)CN2C(=O)[C@H](CC2CCCC2)CN(O)C=O)s1			0.5 (≈ 1.18 µM)	1 (≈ 2.37 µM)		1 (≈ 2.37 µM)	4 (≈ 9.47 µM)	0.03 (≈ 0.071 µM)	0.5 (≈ 1.18 µM)	2 (≈ 4.73 µM)	0.25 (≈ 0.592 µM)
CCCC[C@H](CN(O)C=O)C(=O)N1CC=C[C@H]1C(=O)Nc1ccccn1	32 (≈ 88.8 µM)	0.5 (≈ 1.39 µM)	1 (≈ 2.77 µM)	0.125 (≈ 0.347 µM)	> 64	0.125 (≈ 0.347 µM)					
C[C@H]1C[C@@H](C(=O)Nc2ccc(F)c[n+]2[O-])N(C(=O)[C@H](CC2CCCC2)CN(O)C=O)C1			0.5 (≈ 1.15 µM)	0.5 (≈ 1.15 µM)		0.5 (≈ 1.15 µM)	2 (≈ 4.58 µM)	0.03 (≈ 0.0687 µM)	0.5 (≈ 1.15 µM)	1 (≈ 2.29 µM)	1 (≈ 2.29 µM)
C=C1C[C@@H](C(=O)Nc2ccccc2)N(C(=O)[C@H](CCCC)CN(O)C=O)C1	> 64	1 (≈ 2.68 µM)	4 (≈ 10.7 µM)	0.5 (≈ 1.34 µM)	64 (≈ 171 µM)	1 (≈ 2.68 µM)					
Cc1ccc(NC(=O)[C@@H]2C[C@H]3CCCC[C@@H]3N2C(=O)[C@H](CC2CCCC2)CN(O)C=O)nc1			4 (≈ 8.76 µM)	4 (≈ 8.76 µM)		4 (≈ 8.76 µM)	> 16	0.03 (≈ 0.0657 µM)	0.5 (≈ 1.1 µM)	8 (≈ 17.5 µM)	0.5 (≈ 1.1 µM)
